Data set [1] is described as follows: Drug excretion in bile of insulin treated Sprague-Dawley rat model of streptozotocin-induced diabetes mellitus at 10 mg/kg, po by HPLC method. Format: ADME, organism-based. On the set-up: dose 10 mg/kg, route oral. The conditions noted are these: read-out: Drug excretion. The gist of the method:
(§1)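 STZ-diabetic (65 mg/kg i.p.), insulin-treated or control rats were dosed with GLB 10 mg/kg orally on day 35 after overnight fast. Urine and feces were collected in metabolic cages at 6-h intervals to 36 h. For bile, the common bile duct was cannulated under pentobarbital and bile collected to 12 h. GLB measured by HPLC-fluorescence and expressed as % of dose.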

Data set [2] in a line: Oral clearance in Sprague-Dawley rat model of streptozotocin-induced diabetes mellitus at 10 mg/kg, po by HPLC method. Also noted: dose 10 mg/kg, route oral. Format: ADME, organism-based. The conditions noted are these: in vivo. An outline of the steps: (§2)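 Sprague-Dawley rats: diabetes induced by STZ 65 mg/kg i.p. in citrate buffer pH 4.5 (fasting glucose >11.1 mM at day 7). Insulin group received protamine zinc insulin 5 U/kg s.c. twice daily for 4 weeks. On day 35, overnight-fasted rats got GLB 10 mg/kg orally in 0.5% CMC-Na. Plasma GLB measured by HPLC with fluorescence detection (ex 308/em 360 nm). Non-compartmental analysis; n=6-7.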

Data set [3] is described as follows: Mean residence time in normal Sprague-Dawley rat at 10 mg/kg, po by HPLC method. The data set is classed as ADME, organism-based. On the set-up: dose 10 mg/kg, route oral. The conditions noted are these: in vivo. The gist of the method:
as §2

The nature of data set [4]: Oral clearance in insulin treated Sprague-Dawley rat model of streptozotocin-induced diabetes mellitus at 10 mg/kg, po by HPLC method. Format: ADME, organism-based. Also noted: dose 10 mg/kg, route oral. The conditions noted are these: in vivo. An outline of the steps:
(§3)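 Rats given STZ 65 mg/kg i.p. in citrate buffer pH 4.5 (controls got buffer); diabetic if fasting glucose >11.1 mM at day 7; insulin group got protamine zinc insulin 5 U/kg s.c. twice daily for 4 weeks. On day 35, overnight-fasted rats dosed orally with 10 mg/kg in 0.5% CMC-Na; plasma by ethyl acetate extraction, HPLC fluorescence (ex 308/em 360 nm); non-compartmental analysis; n=6-7, mean ± S.D.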

Data set [5] has as its system Jejunum. In words: Drug absorption in normal Sprague-Dawley rat jejunum at 10 ug/ml in presence of 50 to 200 uM BCRP inhibitor novobiocin. The data set is classed as ADME, tissue-based. The conditions noted are these: in vivo. The gist of the method: (§4)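 Normal rats underwent in situ single-pass jejunal perfusion: saline preperfusion at 0.2 mL/min, 37 °C, for 20 min, then K-H buffer with GLB 10 μg/mL with or without novobiocin 50 or 200 μM. Effluent was collected every 15 min. Peff (cm/min) was calculated from GLB loss and the absorptive area of the segment; n=5.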

A short description of data set [6]: AUC (0 to infinity) in Sprague-Dawley rat model of streptozotocin-induced diabetes mellitus at 10 mg/kg, po by HPLC method. Format: ADME, organism-based. On the set-up: time infinity, dose 10 mg/kg, route oral. The conditions noted are these: in vivo. An outline of the steps: as §2
Data set [7] can be described thus: Apparent oral volume of distribution in insulin treated Sprague-Dawley rat model of streptozotocin-induced diabetes mellitus at 10 mg/kg, po by HPLC method. The data set is classed as ADME, organism-based. Also noted: dose 10 mg/kg, route oral. The conditions noted are these: in vivo. The gist of the method: as §2
A short description of data set [8]: Apparent oral volume of distribution in normal Sprague-Dawley rat at 10 mg/kg, po by HPLC method. On the set-up: dose 10 mg/kg, route oral. The conditions noted are these: in vivo. The data set is classed as ADME, organism-based. The gist of the method: as §2
Data set [9] relates to Liver microsome. In words: Apparent hepatic clearance in normal Sprague-Dawley rat liver microsomes assessed per mg protein at 4 uM after 60 mins. The conditions noted are these: 1 h. Format: ADME. The gist of the method:
(§5)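 Liver microsomes (0.5 mg/mL protein) from control, STZ-diabetic or insulin-treated diabetic rats, 0.01 M phosphate buffer pH 7.4, 4 μM GLB (methanol <1%); 5 min preincubation at 37 °C, started with NADPH regenerating system. Stopped with 1 M HCl at 0, 5, 15, 30, 45, 60 min. GLB depletion measured by HPLC-fluorescence. AUC by linear trapezoid; Clapp = initial dose/AUC0-t; t1/2 = 0.693/terminal slope. Triplicate incubations; 4-5 rats.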
(Microsomes from liver hold many membrane-bound enzymes, among them those of drug oxidation.)

A short description of data set [10]: Terminal elimination half life in normal Sprague-Dawley rat at 10 mg/kg, po by HPLC method. The data set is classed as ADME, organism-based. On the set-up: dose 10 mg/kg, route oral. The conditions noted are these: in vivo, read-out: beta t1/2 (converted). An outline of the steps: as §3
Data set [11] concerns Liver microsome. In words: Drug metabolism in streptozotocin-induced diabetes mellitus Sprague-Dawley rat liver microsomes assessed as compound level at 4 uM after 60 mins (reference value: 2.0 +/- 0.13 ug/ml). The conditions noted are these: 1 h. The data set is classed as ADME.
A short description of data set [12]: Half life in normal Sprague-Dawley rat liver microsomes at 4 uM after 60 mins. The data set is classed as ADME. An outline of the steps:
as §5

Data set [13] in a line: Half life in insulin treated streptozotocin-induced diabetes mellitus Sprague-Dawley rat liver microsomes at 4 uM after 60 mins. The data set is classed as ADME. The gist of the method:
as §5

The nature of data set [14]: AUC (0 to 60 mins) in insulin treated streptozotocin-induced diabetes mellitus Sprague-Dawley rat liver microsomes at 4 uM after 60 mins. Also noted: dose 4 uM, time < 1 hr. The data set is classed as ADME. The gist of the method:
as §5

For data set [15], the system named is Liver microsome. Kind of data set: Apparent hepatic clearance in streptozotocin-induced diabetes mellitus Sprague-Dawley rat liver microsomes assessed per mg protein at 4 uM after 60 mins. Format: ADME. The conditions noted are these: 1 h. An outline of the steps:
as §5

In data set [16] the test system is Liver microsome. Kind of data set: Apparent hepatic clearance in insulin treated streptozotocin-induced diabetes mellitus Sprague-Dawley rat liver microsomes assessed per mg protein at 4 uM after 60 mins. The data set is classed as ADME. The conditions noted are these: 1 h. The gist of the method: as §5
In data set [17] the test system is Jejunum. Kind of data set: Drug absorption in normal Sprague-Dawley rat jejunum assessed as 200 uM BCRP inhibitor novobiocin-mediated increase in apparent effective permeability at 10 ug/ml measured at 90 mins of perfusion. Format: ADME, tissue-based. Also noted: scale not given: the % may be the effect or the level left. The conditions noted are these: 1.5 h. An outline of the steps: as §4

Data set [18] in a line: AUC (0 to infinity) in insulin treated Sprague-Dawley rat model of streptozotocin-induced diabetes mellitus at 10 mg/kg, po by HPLC method. Format: ADME, organism-based. On the set-up: dose 10 mg/kg, route oral, time infinity. The conditions noted are these: in vivo. An outline of the steps: as §2
Data set [19] can be described thus: Drug excretion in normal Sprague-Dawley rat urine at 10 mg/kg, po by HPLC method. Format: ADME, organism-based. Also noted: dose 10 mg/kg, route oral. The conditions noted are these: read-out: Drug excretion. An outline of the steps:
as §1

Data set [20] in a line: Drug excretion in feces of insulin treated Sprague-Dawley rat model of streptozotocin-induced diabetes mellitus at 10 mg/kg, po by HPLC method. The conditions noted are these: faeces, read-out: Drug excretion. Format: ADME, organism-based. On the set-up: dose 10 mg/kg, route oral. The gist of the method:
as §1

The nature of data set [21]: Mean residence time in insulin treated Sprague-Dawley rat model of streptozotocin-induced diabetes mellitus at 10 mg/kg, po by HPLC method. The data set is classed as ADME, organism-based. Also noted: dose 10 mg/kg, route oral. The conditions noted are these: in vivo. The gist of the method: as §2
Data set [22] is described as follows: Drug excretion in normal Sprague-Dawley rat feces at 10 mg/kg, po by HPLC method. The data set is classed as ADME, organism-based. Also noted: dose 10 mg/kg, route oral. The conditions noted are these: faeces, read-out: Drug excretion. The gist of the method: as §1
Data set [23] is described as follows: Drug excretion in feces of Sprague-Dawley rat model of streptozotocin-induced diabetes mellitus at 10 mg/kg, po by HPLC method. Format: ADME, organism-based. Also noted: dose 10 mg/kg, route oral. The conditions noted are these: faeces, read-out: Drug excretion. An outline of the steps:
as §1

Data set [24] is described as follows: Drug excretion in urine of Sprague-Dawley rat model of streptozotocin-induced diabetes mellitus at 10 mg/kg, po by HPLC method. Format: ADME, organism-based. Also noted: dose 10 mg/kg, route oral. The conditions noted are these: read-out: Drug excretion. An outline of the steps: as §1

By CL/F is commonly meant clearance divided by bioavailability, as obtained after extravascular dosing. For orientation: Vd/F means the apparent distribution volume after extravascular dosing. With `COc1ccc(Cl)cc1C(=O)NCCc1ccc(S(=O)(=O)NC(=O)NC2CCCCC2)cc1` [GLYBURIDE], the dose excreted in data set [1] worked out at 0.018%; in data set [19], 0.0042%; in data set [20] it was 50%; in [22] it was 72%; in data set [23], 40%; in data set [24], 0.023%. For the same compound, the CL/F is 12 mL/min/kg in [2] and 66.3 mL/min/kg in [4]. In addition, the MRT in data set [3] turned out to be 7.23 h; in [21] it was 8.15 h. The Drug absorption entry with Jejunum [5] is “Active”. The AUC(0-inf) stood at 15200 ng·h/mL in [6] and 3000 ng·h/mL in data set [18]. Further, the results for the Vd/F in data set [7] and in data set [8] were 36.8 L/kg and 25.7 L/kg, respectively. Further, the CLH(app) in the data set on Liver microsome [9] turned out to be 205 µL/min/mg; in the data set on Liver microsome [15], 52 µL/min/mg; with Liver microsome [16] it was 176 µL/min/mg. In addition, the half-life in data set [10] was 4.55 h. Further, the Drug uptake in the data set with Liver microsome [11] stood at 0.52 µg/mL. Further, the values for the half-life at 4 µM in data set [12] and in [13] were 0.207 h and 0.211 h, respectively. Besides, in data set [14], the AUC(0-t) at 1 h, 4 µM was 357 ng·h/mL. Also, the Activity in the data set on Jejunum [17] is 32%.

(Values after ChEMBL document CHEMBL3525979, “Combined contributions of impaired hepatic CYP2C11 and intestinal breast cancer resistance protein activities and expression to increased oral glibenclamide exposure in rats with streptozotocin-induced diabetes mellitus” (Drug Metab Dispos, 2012).)
